# SIRT5 inh: blocks human SIRT5 desuccinylation of peptide | Q9NXA8 | Purified SirT5, succinyl-peptide AMC, trypsin-coupled fluorescence | inhibition, % at 15 µM | 330,000 compounds, 1.1% hits | AID 652115; in the data active means inhibition above about 15%; inconclusive means no clear call, values can overlap the other calls
# Target sequence (Q9NXA8 whole entry, looked up): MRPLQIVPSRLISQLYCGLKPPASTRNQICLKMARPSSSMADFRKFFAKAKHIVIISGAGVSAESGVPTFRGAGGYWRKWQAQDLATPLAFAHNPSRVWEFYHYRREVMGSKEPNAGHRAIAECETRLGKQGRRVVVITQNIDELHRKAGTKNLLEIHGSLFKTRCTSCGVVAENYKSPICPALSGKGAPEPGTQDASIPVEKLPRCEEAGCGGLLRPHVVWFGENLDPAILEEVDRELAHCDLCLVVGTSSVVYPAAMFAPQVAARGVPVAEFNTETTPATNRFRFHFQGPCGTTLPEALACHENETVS
# DENV2 CPE rescue: DENV2-induced cell death inhibition. DENV2-infected cells, cytopathic effect rescue, plate reader. CPE inhibition, % at 9.99 µM. 350,000 compounds, 1.7% hits; in the data active means CPE inhibition above about 20%, passing the limit was not always enough; inconclusive means no clear call, values can overlap the other calls; tested in BHK-21 cells;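 further: 0% = median of neutral control wells and 100% = median of positive control wells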
# E-selectin induc: E-selectin induction on HUVECs; activation, % at 7.58 µM; P16581; HUVEC E-selectin immunofluorescence imaging; normalized: neutral wells 0, TNF-alpha wells 100; 260,000 compounds, 0.37% hits;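 active means mean E-selectin-positive cell signal at least 10% of the positive control, reached in at least 60% of replicates, without over 20% cell loss; inconclusive means no rule given, readout overlaps actives, possibly toxicity-flagged; inactive means the rest, including those meeting only one limit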
#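 Assay system: HUVEC primary endothelial cells. Input: 3,000 HUVEC seeded per well. Doses: one compound dose added by pin transfer. Read-out basis: % PE-positive cells. Benchmarks: TNF-alpha high, DMSO low. Detection: immunofluorescence imaging. Buffer or medium: EGM-2, gelatin.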
# Numbers without * were called inactive; ? = inconclusive; / = not tested or not shown; ! = not active in a repeat. In the library only some 2.9% were active in any assay of this set; here they are far more common.
SMILES,SIRT5 inh,DENV2 CPE rescue,E-selectin induc
CC(NC(=O)c1ccccc1)C(=O)OCn1nnc2ccccc2c1=O (configuration not stated),-14,33*,/
CC1(C(=O)Nc2cccc(C(F)(F)F)c2)Cc2c(-c3cccc(C(F)(F)F)c3)ccnc2O1 (configuration not stated),21*,-7,0
Cc1cc(C)n(-c2nc3c(c(=O)n(C)c(=O)n3C)n2CCO)n1,/,5,-2
C/C=C/c1ccc([C@H]2[C@@H](CN(C)S(C)(=O)=O)N(C(=O)CC)[C@H]2CO)cc1,0,11,0
Cc1cccc(S(=O)(=O)N2CC[C@@H]3[C@@H](CO)Nc4ccc(C#Cc5cccc(F)c5)cc4[C@@H]32)c1,11,-3,0
CCOc1ccc(CN(C)C(=O)CN2C(=O)NC3(CCCc4ccccc43)C2=O)cc1 (configuration not stated),-5,6,/
C[C@H]1CCCCO[C@@H](CN(C)C(=O)NC2CCCCC2)[C@@H](C)CN([C@@H](C)CO)C(=O)c2cc(NC(=O)Nc3ccccc3)ccc2O1,0,3,0
O=C(CSc1ccc(-c2cccs2)nn1)Nc1ccccc1,-1,-9,0
O=C(NNc1ccccc1[N+](=O)[O-])Nc1ccc(Cl)c(Cl)c1,16*,-6,0
COc1ccc(-c2ccc3c(c2)[C@@H]2[C@@H](CCN2C(=O)c2ccc4c(c2)OCO4)[C@@H](CO)N3)cc1,/,74*,2
COc1cccc(C(=O)NCC(=O)N2CCC3(CC2)NCCc2[nH]cnc23)c1,-1,-1,/
Cc1ccc2c(c1)S/C(=C\c1cccc[n+]1C)N2CCO,5,4,0
O=C(C[C@@H]1C[C@@H]2c3cc(NC(=O)Nc4ccccc4F)ccc3O[C@@H]2[C@@H](CO)O1)NC1CCCC1,-3,10,0
N#Cc1ccc(C23CC4(C2)[C@H](CN(Cc2ccc(-c5ccccc5)cc2)[C@@H]4c2ccccc2)C3c2ccc(Cl)nc2)cc1 (some centres not stated),/,/,0
Cc1noc(C)c1S(=O)(=O)N(C)C[C@H]1OCCCC[C@@H](C)Oc2ccc(NC(=O)Nc3cccc4ccccc34)cc2C(=O)N([C@@H](C)CO)C[C@H]1C,7,-2,0
O=C(c1ccco1)N1CCN(c2ncccn2)CC1,2,-5,/
N#C[C@H]1[C@H](c2ccccc2-c2ccccc2F)[C@@H](CO)N1C(=O)c1cccc(F)c1,6,-15,0
COc1ccc(/C=C/C(=O)Nc2cc(F)ccc2C)cc1S(=O)(=O)N1CCOCC1,18*,3,0
COc1ccc(S(=O)(=O)Nc2ccccc2OC)cc1N=Nc1c(O)[nH]c(=S)[nH]c1=O,0,-3,0
Cc1cc(C)nc(N/N=C/c2ccccc2OCc2ccccc2)n1,3,79*,/
COc1ccc(CNS(=O)(=O)c2ccc3c(c2)C(C)(C)C(=O)N3C)cc1,-2,-3,127*
CCOc1ccc2oc(C(=O)Nc3cc(C)ccn3)c(C)c2c1,2,-8,/
O=C(c1cc(-c2ccccc2)n[nH]1)N1CCN(S(=O)(=O)c2ccccc2)CC1,/,43*,0
C[C@@H]1CN([C@H](C)CO)C(=O)c2cccc(NC(=O)C3CC3)c2O[C@H]1CN(C)Cc1ccc(Cl)c(Cl)c1,3,8,-1
CCN(CC)S(=O)(=O)c1ccc(O)c(C(=O)OCC(=O)NC2CCCC2)c1,-3,6,/
SMILES,SIRT5 inh,DENV2 CPE rescue,E-selectin induc
O=C(O)C1CCCN1C(=O)Nc1ccc(Cl)cc1 (configuration not stated),-2,-4,-2
CN(Cc1ccco1)C(=O)CC[C@H]1O[C@@H](n2ccc(=O)[nH]c2=O)[C@H](O)[C@@H]1O,0,-10,/
O=C(NCC[C@@H]1CC[C@H](NC(=O)C2CC2)[C@H](CO)O1)c1cc(Cl)cc(Cl)c1,38*,1,0
CCCCN(C(=O)NC(=O)Nc1cccc(C)c1C)S(C)(=O)=O,3,-2,/
COc1ccc(NC(=O)Nc2ccc3c(c2)C(=O)N([C@@H](C)CO)C[C@@H](C)[C@@H](CN(C)S(=O)(=O)c2ccc(F)cc2)O3)cc1,/,-7,37*
COc1cccc(C(=O)C(C#N)=C(SC)SC)c1,/,34*,0
CC(C)C#Cc1ccc2c(c1)O[C@@H](CN(C)C(=O)CN(C)C)[C@@H](C)CN([C@@H](C)CO)S2(=O)=O,1,31*,0
CCOC(=O)C1=C[C@@H](CC)N(S(=O)(=O)c2ccc(C)cc2)[C@H]1c1cccc(Cl)c1,-4,-4,-1
COc1cccc(CNc2cc(C)ccn2)c1O,-1,8,0
O=C(CCCn1c(=O)c2ccccc2n(CC(=O)N2CCN(c3ccccc3)CC2)c1=O)NCc1ccco1,2,-3,43*
COC(=O)[C@@]1(Cc2ccc(F)cc2)[C@H]2c3cc(C(=O)N(C)C)n(Cc4cc(F)cc5c4OCOC5)c3C[C@H]2CN1C(=O)c1ccccc1,-3,18,-2
CCC1(c2ccccc2)NC(=O)N(CC(=O)Nc2ccccc2N2CCCCC2)C1=O (configuration not stated),-4,-7,0
Cc1ccc(/C=C2/CNC/C(=C/c3ccc(C)cc3)C2=O)cc1,-6,-1,1
C[C@H](CO)N1C[C@H](C)[C@H](CN(C)C(=O)C2CCC2)Oc2cc(C#CCN(C)C)ccc2S1(=O)=O,-1,4,0
CCOC(=O)c1[nH]ncc1CN1CCCC(C(=O)c2ccc(SC)cc2)C1 (configuration not stated),1,/,/
Cc1ccc(CNS(=O)(=O)c2ccc3c(c2)C(C)(C)C(=O)N3C)cc1,/,?,0
Cc1ccc(S(=O)(=O)N(C)C[C@H]2OCCCC[C@@H](C)Oc3ccc(NS(=O)(=O)c4cccs4)cc3C(=O)N([C@H](C)CO)C[C@H]2C)cc1,10,-3,/
CC(=O)N1CC2(C1)[C@H](c1ccc(-c3ccc(F)cc3)cc1)[C@H](CO)N2C(C)=O,3,83*,0
C[C@H]1CN([C@@H](C)CO)C(=O)c2cc(NC(=O)Cn3cnnn3)ccc2O[C@@H]1CN(C)S(=O)(=O)c1ccc(F)cc1,31*,-14,0
CC(=O)Nc1cccc(C(=O)OCC(=O)NC(=O)NC2CCCC2)c1,0,-4,6
Cn1c(N)c(C(=O)N2CCN(c3ccccc3)CC2)c(=O)n(C)c1=O,3,37*,/
C[C@@H]1CN([C@@H](C)CO)C(=O)c2cc(-c3cccnc3)cnc2O[C@H]1CN(C)C(=O)Nc1ccc2c(c1)OCO2,32*,8,-1
Cc1ccc(S(=O)(=O)Oc2ccccc2)cc1,-3,1,-3
O=C(C[C@H]1C[C@@H]2c3cc(NC(=O)Nc4ccccc4)ccc3O[C@@H]2[C@H](CO)O1)NC1CCCC1,0.5*,-4,0
Cc1nc2cc(C(=O)O)ccc2n1C1CCCCC1,-1,12,/
